# Screens from PubChem.
# Shown are actives, neighbours in structure and some others; about 4.7% of the full set was active somewhere.
# FXN GAA850 act – activators of GAA850 frataxin (FXN) promoter | HEK293 lucGAA850 FXN promoter luciferase reporter, 24 h; percent of 10 µM SAHA response | activation, % at 6 µM | AID 540364 | 360,000 compounds, 0.56% hits;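 active means activation above the average of all compounds screened plus 3 SD, cutoff fixed separately per campaign, cut at about 7.5% in these data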;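 further: 0% = DMSO wells and 100% = 10 µM SAHA wells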
# MC4R antagonist – human MC4R antagonism in cAMP assay; 360,000 compounds, 0.48% hits; inhibition, % at 6.5 µM; AID 540295; MC4R-expressing cells, MTII-stimulated cAMP, LANCE TR-FRET;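 active means inhibition above its plate's cutoff, the mean of tested wells on that plate plus 3 SD, cut at about 29% in these data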;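 further: 0% = Melanotan II alone and 100% = Melanotan II plus saturating MCL0020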
#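 Assay system: U2OS-MC4R stable cell line; Also added: Melanotan II; Technique: Eu-cAMP/anti-cAMP TR-FRET, emission 671 nm; Times: 30-min compound, 1-h challenge, 1-h detection, room temperature.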
# HTR2A ag – agonists of mouse serotonin 5-HT2A receptor (HTR2A) | 360,000 compounds, 0.66% hits | CHO-K1 mHTR2A beta-arrestin complementation, luminescence; percent of 30 µM serotonin response | activation, % at 7.6 µM;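 active means activation above a run cutoff, the mean activation of all tested compounds plus 3 SD, cut at about 14% in these data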;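 further: 0% = plate median of compound wells and 100% = 30 µM serotonin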
# Target sequence (P35363 whole entry, looked up): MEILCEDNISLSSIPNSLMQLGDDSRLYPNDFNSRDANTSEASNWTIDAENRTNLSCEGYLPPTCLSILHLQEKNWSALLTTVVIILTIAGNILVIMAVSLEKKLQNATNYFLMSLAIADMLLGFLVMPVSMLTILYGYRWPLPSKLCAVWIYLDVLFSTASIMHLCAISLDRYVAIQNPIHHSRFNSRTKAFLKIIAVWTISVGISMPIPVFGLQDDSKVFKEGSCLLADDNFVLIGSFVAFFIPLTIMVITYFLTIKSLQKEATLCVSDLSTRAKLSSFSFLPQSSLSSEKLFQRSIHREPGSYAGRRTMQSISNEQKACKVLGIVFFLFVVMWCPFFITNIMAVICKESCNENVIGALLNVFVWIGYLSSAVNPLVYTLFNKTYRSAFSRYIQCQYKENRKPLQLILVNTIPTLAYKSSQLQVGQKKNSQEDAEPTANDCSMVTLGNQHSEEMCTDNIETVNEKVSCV
# MC4R barr agon – activates human MC4R beta-arrestin recruitment; P32245; U2OS MC4R beta-arrestin complementation, luminescence; percent of melanotan II response, DMSO zero; activation, % at 8.9 µM; 360,000 compounds, 0.98% hits; AID 540308;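 active means activation above a per-plate cutoff, the mean activation of sample wells on that plate plus 3 SD, cut at about 8% in these data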
# AHR activator – human AHR activation | P35869 | AHR-responsive luciferase reporter cells, luminescence | activation, % at 5 µM | 320,000 compounds, 2.5% hits | AID 2796; in the data active means activation above about 47%;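 further: 0% = vehicle wells and 100% = reference agonist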
# Active calls of the source: *; . = no result given.
SMILES,FXN GAA850 act,MC4R antagonist,HTR2A ag,MC4R barr agon,AHR activator
Cc1cccc(OCCCC(=O)Nc2ccc(N3CCCCC3)cc2)c1,-2,5,-5,11*,-1
COn1c(-c2ccccc2)nc2ccc(Cl)cc21,0,3,2,-1,4
O=S(=O)(Nc1c(O)ccc2ccccc12)c1ccccc1,0,2,3,-1,54*
Cc1ccc(NC(=O)COC(=O)c2ccc(C)c(S(=O)(=O)N3CCOCC3)c2)cc1,2,3,-1,0,.
CC(=O)c1sc(Nc2nc3cc4c(cc3s2)OCO4)nc1C,5,7,0,-3,.
Cn1c(-c2ccsc2)c(-c2cccs2)c2cc(-c3ccc4cc[nH]c4c3)ccc21,0,1,1,3,66*
CC(C)C(=O)Nc1nc2cc3c(cc2s1)OCCO3,2,-6,2,-2,37
COc1cccc(-c2nc(OC(C)C)c3ccccc3n2)c1,1,-2,-3,-1,19
CCOC(=O)C1=C(C)N(c2ccc(C)c(C)c2)C(=O)/C1=C\c1ccco1,3,5,-4,-3,3
Cc1c(C(=O)OCC(C)C)[nH]c2c1C(=O)CC(c1ccco1)C2 (centres undefined),-3,-22,-4,0,1
COCCn1c(SCC(=O)Nc2nc3ccccc3s2)nnc1-c1ccoc1C,-1,1,5,-2,17
Cc1ccc2nc(-c3ccc(NC(=O)Cc4cccs4)cc3)[nH]c2c1,2,15,-4,9.4*,-7
O=C(NCc1ccccc1CN1CCCC1)C1CCN(C(=O)c2ccc(Cl)cc2)CC1,0,5,0,0,.
Cc1ccc(/C=N/NC(=O)c2c[nH]c3ccccc23)o1,5,1,-1,0,72*
O=C(O)c1cc(N/N=C/c2c[nH]c3ccccc23)ccc1Cl,5,-9,-1,-1,58*
COCCn1c(N)c(N(Cc2ccccc2)C(=O)COc2ccc(F)cc2Cl)c(=O)[nH]c1=O,0,0,1,-4,-2
CCOC(=O)c1ccc(NC(=O)N2CCN(c3ccccn3)CC2)cc1,0,-1,-5,-1,0
COc1ccc(OC)c(NC(=O)C(C)OC(=O)c2cc3ccccc3[nH]2)c1 (centres undefined),-2,9,7,-2,.
CCN(CC)C(=O)c1[nH]cnc1C(=O)Nc1cccc(C)c1,1,3,2,0,54*
O=C(O)COc1ccc(/C=N/n2cnc3scc(-c4cccs4)c3c2=O)cc1,0,5,3,-4,3
Cc1cccc(-c2cc3c(N=O)c4ccccc4c-3n[nH]2)c1,5,-29,-2,2,127*
CN1CCc2c(sc(/N=C/c3c[nH]c4ccccc34)c2C(N)=O)C1,0,-6,-2,-1,76*
CCn1nc(C)c(/C=N/NC(=O)c2c[nH]c3ccccc23)c1C,5,-1,1,0,99*
COc1ccc2sc(N(CCCN(C)C)C(=O)c3ccc(S(=O)(=O)N4CCc5ccccc5C4)cc3)nc2c1,2,2,-8,32*,-9
CSc1ccc(Cl)c(C(=O)Nc2cc(S(=O)(=O)N3CCOCC3)ccc2N2CCOCC2)c1,2,9,1,0,2
SMILES,FXN GAA850 act,MC4R antagonist,HTR2A ag,MC4R barr agon,AHR activator
CC1=NN(C(N)=S)C(=O)C1N=Nc1ccc(Br)cc1 (centres undefined),5,2,-2,0,.
COc1ccc(C)cc1CN(C)c1ccc(S(=O)(=O)N2CCN(C)CC2)cn1,0,15,-3,-1,.
Cc1cccc(NC(=O)CSc2nc(=O)n(CCCN3CCOCC3)c3c2CCCC3)c1C,0,-2,3,-1,.
Nc1sc(-c2ccccc2)n[n+]1Cc1cccc2cccnc12,1,2,-2,0,85*
CCc1ccc(NC(=S)NC2CCN(Cc3ccccc3)CC2)cc1,-3,18,-6,7,6
COc1ccc(CN(C(=O)c2snc(C(N)=O)c2N)C(C(=O)NC2CCCC2)c2ccc(OC)c(OC)c2)cc1 (centres undefined),-1,0,-2,1,1
FC(F)Oc1ccc(NC(=S)N2CCc3ccccc32)cc1,4,16,0,-1,51*
N#C/C(=C(/O)C(Cl)(Cl)Cl)c1nc2ccccc2[nH]1,-2,8,3,-1,53*
Cc1ccc(NC(=O)C2CCN(c3cnccn3)CC2)cc1,-2,2,-3,-4,-1
CCc1nc2nc(C)c(NS(=O)(=O)c3ccc(CC(C)C)cc3)c(=O)n2[nH]1,2,1,3,1,3
CC(C)n1nc(Cc2cccc3ccccc23)c(C#N)c1N,2,-1,-1,-1,62*
c1ccc(COc2ccc(-c3sc(Nc4ccccc4)n[n+]3-c3ccccc3)cc2)cc1,.,.,.,.,80*
CC(C)CC(N)c1csc(NC(=O)Nc2ccccc2Cc2ccccc2)n1 (centres undefined),-1,5,-1,6,.
CC(C)(C)c1cc(NCc2ccccn2)n2ncc(-c3ccc(Cl)cc3)c2n1,0,13,-5,1,1
O=P(c1ccccc1)(c1ccccc1)C(O)c1cccs1 (centres undefined),2,12,-2,-1,.
COc1cccc2[nH]c3c(N4CCC(C)CC4)ncnc3c12,1,-4,-5,-1,60*
Cc1ccc(S(=O)(=O)N2C3CC(c4ccccc4)N(S(=O)(=O)c4ccccc4Cl)CC3C(=O)C[C@H]2c2ccccc2)cc1 (some centres undefined),.,.,-3,.,.
Cc1ccc(S(=O)(=O)N2CCOCC2)cc1NC(=O)COC(=O)c1cnc(Cl)c(Cl)c1,1,-43,0,-1,.
COC(=O)C1=C2c3[nH]c4ccccc4c3CCN2C(=O)CC1,-2,-15,1,0,54*
COc1ccc(C(=O)Nc2nc(CC(=O)NCCc3ccccc3)cs2)cc1,2,-2,2,-4,48*
NNc1nc2c(Cl)c(Cl)ccc2s1,3,2,1,-4,84*
Clc1ccc2oc(-c3ccccn3)nc2c1,1,-7,6,-2,61*
COc1ccc(CN2C(=O)c3ccc(C(=O)O)cc3C2=O)cc1,0,4,-2,0,1
COc1ccc(-c2cc(C(=O)N3CCN(c4ccccc4)CC3)c3ccccc3n2)cc1OC,1,6,5,0,77*
Cc1onc(-c2ccccc2Cl)c1C(=O)Oc1cc(N)n(S(=O)(=O)c2ccc(F)cc2)n1,1,29*,-6,1,2
O=C(NCc1ccc(Cl)cc1)c1csc(-c2cccnc2)n1,2,4,1,0,52*
COc1ccc(/C=N/n2cc(-c3ccc(OC)cc3)nc2N)cc1,4,2,-2,-2,11
